Reference: BindingDB's records for doi:10.1021/acs.jmedchem.8b01327 (2019)

Biological target: Mu-type opioid receptor (Rattus norvegicus, UniProt P33535)
Experiment: Displacement of [3H]DAMGO from mu opioid receptor in rat brain membranes incubated for 45 mins by liquid scintillation counting method
Method in brief: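 Rat brain membranes (cerebella removed; 0.3–0.5 mg protein) in 50 mM Tris-HCl, pH 7.4, were incubated 45 min at 35 °C with 1 nM [3H]DAMGO (MOR) or 0.5 nM [3H][Ile5,6]deltorphin II (DOR) plus varied test concentrations. Nonspecific binding was set with 10 μM naloxone. Samples were GF/C filtered, washed and scintillation counted. Ki was obtained by Cheng–Prusoff; duplicates, 3–4 experiments.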

Mu-type opioid receptor, sequence (P33535 whole entry): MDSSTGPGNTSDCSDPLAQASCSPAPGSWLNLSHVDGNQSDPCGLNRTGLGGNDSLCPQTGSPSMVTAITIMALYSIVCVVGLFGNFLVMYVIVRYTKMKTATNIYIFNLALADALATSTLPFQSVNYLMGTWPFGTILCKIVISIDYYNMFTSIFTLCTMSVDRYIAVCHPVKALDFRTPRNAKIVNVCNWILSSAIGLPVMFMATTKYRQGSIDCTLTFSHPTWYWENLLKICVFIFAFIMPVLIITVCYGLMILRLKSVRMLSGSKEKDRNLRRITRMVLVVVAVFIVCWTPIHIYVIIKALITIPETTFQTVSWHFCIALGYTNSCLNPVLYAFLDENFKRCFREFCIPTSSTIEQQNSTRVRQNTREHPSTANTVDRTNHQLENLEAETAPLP

CO[C@@]12CC[C@@H](N[C@@H](CC(N)=O)C(=O)O)[C@@H]3Oc4c(O)ccc5c4[C@@]31CCN(C)[C@@H]2C5
Ki: 1.3 nM
